Measurements taken from ChEMBL document CHEMBL3621107, “Ring fusion strategy for synthesis and lead optimization of sulfur-substituted anthra[1,2-c][1,2,5]thiadiazole-6,11-dione derivatives as promising scaffold of antitumor agents” (Eur J Med Chem, 2015).
Active and inactive are the calls of the source. The calls are words filed in the database; no cut-off is given here.

Legend:
SF-539 = assay: Cytotoxicity against human SF539 cells after 48 hrs by SRB assay; assay type: functional; conditions: SF-539, 48 h
How it was run: (§1)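 Second-stage NCI-60 panel run by the NCI Developmental Therapeutics Program, covering nine tumour subpanels. Five concentrations were tested: 0.01, 0.1, 1, 10 and 100 μM. Percentage growth at each level was plotted against log10 drug concentration. GI50, TGI and LC50 were read from these dose-response curves. Subpanel MID values were divided into the full-panel MID to give selectivity ratios.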

T47D = assay: Cytotoxicity against human T47D cells after 48 hrs by SRB assay; assay type: functional
How it was run: (§2)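 NCI-60 five-dose study run by NCI DTP at 0.01, 0.1, 1, 10 and 100 µM. Percentage growth at each level was plotted against log10 concentration for each line, and GI50, TGI and LC50 were read from the dose-response curves.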

A549 = assay: Cytotoxicity against human A549 cells after 48 hrs by SRB assay; assay type: functional; conditions: A549, 48 h
How it was run: (§3)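 NCI-60 human tumour cell panel screen, second stage, run by the NCI Developmental Therapeutics Program. Compounds were tested at five concentrations (0.01, 0.1, 1, 10 and 100 μM). Percentage growth was plotted against log10 concentration for each cell line. GI50, TGI and LC50 were taken from these dose-response curves.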

OVCAR-3 = assay: Cytotoxicity against human OVCAR3 cells after 48 hrs by SRB assay; assay type: functional; conditions: OVCAR-3, 48 h; for CC50: read-out: LC50 (the source's name); how it was run: as §1
TK-10 = assay: Cytotoxicity against human TK10 cells after 48 hrs by SRB assay; assay type: functional; conditions: TK-10, 48 h; how it was run: as §2
[1] = Cytotoxicity against human Hs578T cells after 48 hrs by SRB assay; assay type: functional; conditions: Hs-578T; how it was run: as §3
RPMI-8226 = assay: Cytotoxicity against human RPMI8226 cells after 48 hrs by SRB assay; assay type: functional; conditions: RPMI-8226, 48 h; how it was run: as §1
A498 = assay: Cytotoxicity against human A498 cells after 48 hrs by SRB assay; assay type: functional; conditions: A498, 48 h; how it was run: as §3
[2] = Cytotoxicity against human WPMY-1cells assessed as survival rate after 72 hrs by MTT assay; assay type: cell-based; conditions: WPMY-1 cells, read-out: Survival
How it was run: (§4)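 About 2×10^3 cells/well preincubated 24 h at 37 °C, 5% CO2. Compound freshly dissolved in DMSO, diluted into complete medium and added at various concentrations (vehicle 0.1% DMSO) for 72 h. MTT added for 3 h at 37 °C, absorbance read at 570 nm, survival rate derived.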

[3] = target: Mitogen-activated protein kinase; ERK1/ERK2 (Homo sapiens) (UniProt P27361+P28482); assay: Inhibition of human ERK1/2 phosphorylation in human DU145 cells after 48 hrs by Western blotting; assay type: cell-based; conditions: DU-145
How it was run: (§5)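 DU-145 cells were treated at 3, 12 and 18 µM and phospho-ERK1/2 and phospho-p38 were assessed by Western blot. Lysis was on ice with centrifugation, then Bradford protein assay, 12% SDS-PAGE, PVDF transfer and chemiluminescent detection.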

DU-145 [4] = assay: Induction of apoptosis in human DU145 cells assessed as decrease in total PARP at 3 to 12 uM after 48 hrs by Western blotting; assay type: functional, cell-based
DU-145 [5] = assay: Induction of apoptosis in human DU145 cells assessed as cleaved caspase 3 at 3 to 12 uM after 48 hrs by Western blotting; assay type: functional, cell-based
How it was run: (§6)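 DU-145 cells were exposed to various concentrations for 48 h. Cells were washed in PBS and lysed on ice for 30 min, then spun at 120000g for 15 min. Protein was measured by Bradford, run on 12% SDS-PAGE and blotted to PVDF. Blots were probed for cleaved PARP and cleaved caspase-3 with chemiluminescent detection and β-actin as loading control; n=3 independent experiments.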

[6] = target: MAP kinase p38 (Homo sapiens) (UniProt O15264+Q15759+Q16539+P53778); assay: Inhibition of human p38 phosphorylation in human DU145 cells after 48 hrs by Western blotting; assay type: cell-based; conditions: DU-145; how it was run: as §5
DU-145 [7] = assay: Induction of apoptosis in human DU145 cells assessed as decreased levels of cyclin D1 at 3 to 18 uM after 48 hrs by Western blotting; assay type: functional, cell-based
How it was run: (§7)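 DU-145 lysates were analysed by immunoblot for cyclin D1 and Bcl-2 after dosing across a concentration range. Cells were lysed on ice and cleared by centrifugation. Protein was quantified by Bradford, run on 12% SDS-PAGE and transferred to PVDF, with chemiluminescent detection. α-Tubulin served as loading control; n=3 independent experiments.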

DU-145 [8] = assay: Induction of apoptosis in human DU145 cells assessed as early apoptotic cells at 3 to 12 uM after 24 hrs by flow cytometry; assay type: functional, cell-based
DU-145 [9] = assay: Induction of apoptosis in human DU145 cells assessed as increase in cleaved PARP at 3 to 12 uM after 48 hrs by Western blotting; assay type: functional, cell-based; how it was run: as §6
DU-145 [10] = assay: Induction of apoptosis in human DU145 cells assessed as cell rounding and shrinkage at 5 uM after 24 hrs by phase contrast microscopy analysis; assay type: functional, cell-based
How it was run: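 DU-145 cells were seeded at 5×10^5 per 10 cm dish and treated with various concentrations for 24 h. Unfixed cells were examined and photographed by phase-contrast microscopy for rounding and shrinkage.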

DU-145 [11] = assay: Induction of apoptosis in human DU145 cells assessed as decreased levels of Bcl-2 at 3 to 18 uM after 48 hrs by Western blotting; assay type: functional, cell-based; how it was run: as §7
[12] = Cytotoxicity against human RWPE1 cells assessed as survival rate after 72 hrs by MTT assay; assay type: cell-based, RWPE-1; conditions: RWPE1 cells, read-out: Survival; how it was run: as §4
[13] = Cytotoxicity against human SV-HUC1 cells assessed as survival rate after 72 hrs by MTT assay; assay type: cell-based; conditions: SV-HUC1 cells, read-out: Survival
How it was run: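 SV-HUC-1 cells grown in Ham's F-12K with 5% heat-inactivated fetal calf serum, 37 °C, 5% CO2. About 2×10^3 cells/well plated for 24 h, then a range of compound concentrations (DMSO stock diluted into medium; vehicle 0.1% DMSO) for 72 h. MTT added for 3 h at 37 °C; absorbance 570 nm.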

Mitogen-activated protein kinase; ERK1/ERK2 (Homo sapiens), sequence (P27361 whole entry, looked up): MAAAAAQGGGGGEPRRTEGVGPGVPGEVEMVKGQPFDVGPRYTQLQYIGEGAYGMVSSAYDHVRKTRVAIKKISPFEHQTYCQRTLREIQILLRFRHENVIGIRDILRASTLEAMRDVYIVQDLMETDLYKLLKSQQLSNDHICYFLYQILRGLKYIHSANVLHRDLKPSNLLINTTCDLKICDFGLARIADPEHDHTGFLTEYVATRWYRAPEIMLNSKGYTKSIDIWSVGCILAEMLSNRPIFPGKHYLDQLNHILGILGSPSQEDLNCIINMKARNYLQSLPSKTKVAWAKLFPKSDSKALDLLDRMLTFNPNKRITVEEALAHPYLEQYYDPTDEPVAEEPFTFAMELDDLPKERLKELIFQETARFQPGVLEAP
Mitogen-activated protein kinase; ERK1/ERK2 (Homo sapiens), sequence (P28482 whole entry, looked up): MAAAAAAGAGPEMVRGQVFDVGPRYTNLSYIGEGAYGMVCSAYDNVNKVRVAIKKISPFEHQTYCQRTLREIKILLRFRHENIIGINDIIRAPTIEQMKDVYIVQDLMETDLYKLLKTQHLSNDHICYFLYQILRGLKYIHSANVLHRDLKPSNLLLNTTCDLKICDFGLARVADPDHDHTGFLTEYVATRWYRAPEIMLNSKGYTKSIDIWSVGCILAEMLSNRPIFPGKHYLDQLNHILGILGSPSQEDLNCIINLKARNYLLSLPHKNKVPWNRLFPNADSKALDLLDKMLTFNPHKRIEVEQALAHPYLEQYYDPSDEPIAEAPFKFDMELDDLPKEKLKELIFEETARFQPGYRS

| Structure (SMILES) | GI50 (SF-539) | LC50 (SF-539) | TGI (SF-539) | GI50 (T47D) | LC50 (concentration killing 50% of cells) (T47D) | TGI (T47D) | GI50 (A549) | LC50 (concentration killing 50% of cells) (A549) | TGI (A549) | GI50 (OVCAR-3) | TGI (OVCAR-3) | CC50 (OVCAR-3) | GI50 (TK-10) | LC50 (concentration killing 50% of cells) (TK-10) | TGI (TK-10) | GI50 [1] | LC50 [1] | TGI [1] | GI50 (RPMI-8226) | LC50 (RPMI-8226) | further results |
| --- | --- | --- | --- | --- | --- | --- | --- | --- | --- | --- | --- | --- | --- | --- | --- | --- | --- | --- | --- | --- | --- |
| O=C1c2ccccc2C(=O)c2c1cc(SCc1ccccc1)c1nsnc21 | 10.5 µM | 38.9 µM | 20.2 µM | 1.16 µM | 42.9 µM | 5.29 µM | > 50 µM | > 50 µM | > 50 µM | 8.16 µM | 15.1 µM | 27.9 µM | 32 µM | > 50 µM | > 50 µM | 17.3 µM | > 50 µM | > 50 µM | 8.45 µM | > 50 µM | TGI (RPMI-8226): 33.4 µM; GI50 (A498): > 50 µM; LC50 (concentration killing 50% of cells) (A498): > 50 µM; TGI (A498): > 50 µM |
| O=C1c2ccccc2C(=O)c2c1cc(Sc1cccc(Cl)c1)c1nsnc21 | 2.19 µM | 7.55 µM | 4.07 µM | 1.29 µM | 8.72 µM | 3.35 µM | 6.66 µM | 73.6 µM | 24.4 µM | 0.45 µM | 1.74 µM | 6.5 µM | 5.31 µM | 39.9 µM | 14.8 µM | 1.97 µM | > 100 µM | 6.55 µM | 1.42 µM | > 100 µM | TGI (RPMI-8226): 6.32 µM; GI50 (A498): 13 µM; LC50 (concentration killing 50% of cells) (A498): 6.54 µM; TGI (A498): 29.2 µM |
| O=C1c2ccccc2C(=O)c2c1cc(Sc1ccccc1Br)c1nsnc21 | 10.3 µM | 40.5 µM | 20.5 µM | 3.7 µM | > 50 µM | 18.3 µM | > 50 µM | > 50 µM | > 50 µM | 10.2 µM | 22.8 µM | > 50 µM | 29.7 µM | > 50 µM | > 50 µM | 17.8 µM | > 50 µM | > 50 µM | 11.3 µM | > 50 µM | TGI (RPMI-8226): > 50 µM; GI50 (A498): 10.7 µM; LC50 (concentration killing 50% of cells) (A498): > 50 µM; TGI (A498): > 50 µM |
| CC(C)Sc1cc2c(c3nsnc13)C(=O)c1ccccc1C2=O | 1.73 µM | 7.14 µM | 3.51 µM | 0.38 µM | 9.11 µM | 2.15 µM | 2.43 µM | 51.4 µM | 7.94 µM | 0.25 µM | 0.638 µM | 2.98 µM | 5.68 µM | 87.6 µM | 18 µM | 1.62 µM | > 100 µM | 6.27 µM | 0.29 µM | > 100 µM | viability at 72 h [2]: 50%; inhibition [3]: Active; Activity (DU-145 [4]): Active; Activity (DU-145 [5]): Active; inhibition [6]: Active; Activity (DU-145 [7]): Active; Activity (DU-145 [8]): Active; Activity (DU-145 [9]): Active; Activity (DU-145 [10]): Active; Activity (DU-145 [11]): Active; TGI (RPMI-8226): 1.78 µM; viability at 72 h [12]: 60%; GI50 (A498): 0.56 µM; LC50 (concentration killing 50% of cells) (A498): 23.6 µM; TGI (A498): 4.28 µM; viability at 72 h [13]: 80% |
| O=C1c2ccccc2C(=O)c2c1cc(Sc1ccc(F)cc1F)c1nsnc21 | 2.08 µM | 8.63 µM | 4.24 µM | 0.86 µM | 7.02 µM | 2.57 µM | 14.9 µM | > 100 µM | 42.4 µM | 1.82 µM | 3.44 µM | 6.52 µM | 5.07 µM | 38.6 µM | 14.1 µM | 2.81 µM | > 100 µM | > 100 µM | 2.2 µM | 63.9 µM | TGI (RPMI-8226): 8.08 µM; GI50 (A498): 2.26 µM; LC50 (concentration killing 50% of cells) (A498): > 100 µM; TGI (A498): 58.5 µM |
